# zVAD death inh: blocks zVAD induced death of L929 cells | viability rescue, % at 10 µM | L929 zVAD necroptosis rescue, ATP luminescence, 24 h; with zVAD 60 µM | 0.38% of 220,000 active | AID 1377;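 active = activation, scaled between plate controls, above about 75%, limit read from the data; inactive = activation under that limit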;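 also: 0% = zVAD with DMSO and 100% = DMSO alone without zVAD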
# MDM2 E3 inh: Mdm2 E3 ligase (human) inhibition | Q00987 | cell-based MDM2 ubiquitination luciferase reporter, 2 h; 0 = plate control, 100 = twice control, blank-subtracted | signal enhancement, % at 5 µM | 0.11% of 210,000 active;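 active = signal enhancement of 30% or more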;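 also: luminescence tracks abundance of the self-degrading MDM2-luciferase fusion protein; higher signal means inhibition of MDM2 E3 ligase activity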
#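 Test system: stable mammalian line carrying autodegrading MDM2–luciferase fusion reporter; quantity: 2000 cells in each well; times: 4 h cell settling then 2 h compound exposure, 37 °C; detection: luminescence with SteadyLite reagent, 15 min at room temperature; evaluation: percent signal gain over controls, blank-subtracted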
# TNF necrop inh: TNF-alpha cell death inhibition in Jurkat FADD-/- cells; activation (protection from cell death), % at 10 µM; AID 463075; Jurkat FADD-/- TNF necroptosis rescue, ATP luminescence, 24 h; 0 = TNF only, 100 = no-TNF cells; 0.068% of 220,000 active;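 active = activation, meaning protection from cell death, of at least 50% relative to plate controls; inactive = activation below 50%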;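 also: necroptosis triggered by 40 ng/mL TNF-alpha added together with compound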
# Pf gamet viab: P. falciparum stage V gametocyte viability inhibition; inhibition, % at 10.9 µM; 0.065% of 150,000 active; P. falciparum stage V gametocytes, ATP luminescence, 24 h; AID 743093;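 active = inhibition above the mean plus 3 SD of compounds within the control limits, set per campaign, cut at about 38% in these data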;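 also: 0% = DMSO wells and 100% = medium only without gametocytes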
# Wee1 degr inh: inhibitors of human Wee1 degradation. P30291. HeLa Luc-Wee1K328M stability, luciferase luminescence; 100% = proteasome inhibitor MG132 effect. reporter increase, % at 5 µM. 1.2% of 220,000 active;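 active = activation above the mean of all tested compounds plus 3 SD, set per screening run, cut at about 8.8% in these data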;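 also: cells exposed to compound for 20 h before luminescence read; 0% = DMSO alone and 100% = MG132 at 30 µM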
# Target sequence (P30291 whole entry K328M): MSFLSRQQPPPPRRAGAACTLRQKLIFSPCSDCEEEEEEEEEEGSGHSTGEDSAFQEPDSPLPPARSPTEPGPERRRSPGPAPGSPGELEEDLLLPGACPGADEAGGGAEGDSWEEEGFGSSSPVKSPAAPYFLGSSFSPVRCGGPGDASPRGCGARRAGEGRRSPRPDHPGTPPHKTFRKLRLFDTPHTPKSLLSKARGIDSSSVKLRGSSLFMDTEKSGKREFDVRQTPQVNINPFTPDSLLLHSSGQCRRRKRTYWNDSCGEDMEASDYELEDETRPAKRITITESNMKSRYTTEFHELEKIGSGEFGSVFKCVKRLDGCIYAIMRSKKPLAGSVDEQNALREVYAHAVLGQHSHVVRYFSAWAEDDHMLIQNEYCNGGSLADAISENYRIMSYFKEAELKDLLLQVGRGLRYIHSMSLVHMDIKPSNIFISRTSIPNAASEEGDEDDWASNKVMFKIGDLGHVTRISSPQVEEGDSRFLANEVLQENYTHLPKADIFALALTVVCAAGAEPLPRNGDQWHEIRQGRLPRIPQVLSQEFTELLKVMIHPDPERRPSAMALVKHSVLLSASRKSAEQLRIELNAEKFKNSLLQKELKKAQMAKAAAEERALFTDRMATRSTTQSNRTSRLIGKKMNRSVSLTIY
# Wee1 stab conf: confirmation of human Wee1 degradation inhibitors. shares compounds with Wee1 degr inh. HeLa Luc-Wee1K328M degradation, luminescence; vehicle 0%, proteasome-blocked wells 100%. activation, % at 5 µM. 4% of 1,100 active. AID 1410; in the data active = activation above about 8.9%
# The depositor's hits bear a star; . = no result shown. A selection: hits, their analogues and other compounds. The true share with any hit is near 1.6%.
SMILES,zVAD death inh,MDM2 E3 inh,TNF necrop inh,Pf gamet viab,Wee1 degr inh,Wee1 stab conf
O=S(=O)(N1CCOCC1)n1cnc2ccccc21,0,-20,0,5,-3,.
Cc1ccnc(SCc2cc(=O)c(OC(=O)c3cccs3)co2)n1,3,-6,-1,-5,-3,.
CCN(CC)CCn1c(SCC(=O)Nc2cccc(OC)c2)nc2c(sc3ccccc32)c1=O,0,-12,4,-7,12*,5
Cc1ccsc1/C=N\NC(=O)c1cc(C(C)(C)C)[nH]n1,9,-7,3,-7,44*,3
COc1ccc(NC(=O)/C(Cl)=C(/Cl)S(=O)Cc2ccccc2)cn1 (centres undefined),-4,-5,-14,-35,17*,25*
COC(CNC(=O)c1ccc2nc(-c3cccs3)c(-c3cccs3)nc2c1)OC,3,-13,2,3,12*,5
CCCCCC(=O)Nc1cccc(C2=NOC3(C2)C[C@@H](C(N)=O)N(C(=O)c2cc([N+](=O)[O-])cc([N+](=O)[O-])c2)C3)c1 (some centres undefined),0,19,0,-25,.,.
CC(C)OCCCNC(=O)C(C)Oc1ccccc1 (centres undefined),1,-25,0,.,-2,.
Cc1cc(-n2nnc3ccccc32)nc2ccccc12,0,2,-2,.,13*,4
CC(C)c1ccc(NCCC(=O)c2cccs2)cc1,0,-23,4,-6,4,.
CCN(CC)S(=O)(=O)c1cc(C(=O)N(C)CC(=O)Nc2ccc(Cl)cc2)ccc1Cl,1,11,5,-8,12*,0
COc1cccc(N2C(=O)[C@H]3C(C(=O)c4cnccn4)=NN[C@H]3C2=O)c1,-1,.,0,4,21*,-1
C/C(=N\NC(=O)CCc1ccccc1)C1C(=O)c2ccccc2C1=O,38,1,0,-14,13*,-1
CCOC(=O)c1[nH]c(C)c(C(=O)Nc2ccc(C)c(C)c2)c1C,14,-10,-5,.,2,.
c1ccc2c(-c3c[nH]c4ccccc34)c3ccccc3nc2c1,1,-1,-15,0,12*,1
NCCOc1ccccc1-c1ccccc1,-1,-13,-9,-8,5,.
Clc1cccc(-c2cc3nc4c(c(N5CCNCC5)n3n2)CCCC4)c1,-2,.,-14,.,12*,-1
COC(=O)c1c(NC(=O)c2ccc(C)cc2)csc1C,1,-16,1,6,13*,4
COc1ccc(-n2nnnc2SCC(=O)Nc2nnn(C)n2)cc1,0,-10,-1,8,11*,-2
O=C(O)Cn1c(CCS(=O)(=O)c2ccc(Br)cc2)nc2ccccc21,4,-6,0,6,13*,-1
c1ccc(-c2ccc(C3=Nn4c(nnc4-c4cc(-c5ccccc5)n[nH]4)SC3)cc2)cc1,0,-14,-2,.,0,.
COc1ccc(NC(=O)CNS(=O)(=O)c2ccc(Cl)cc2)cc1OC,1,-65,8,-10,15*,3
CC(C)(C)OC(=O)C(Cl)(C(=O)OC(C)(C)C)c1ccc2nnnn2n1,2,-11,-7,-2,11*,0
CCc1ccc(OCC2c3cc(OC)c(OC)cc3CCN2C(=S)NC)cc1 (centres undefined),0,-15,-3,-14,8,.
O=C(Nc1ccccc1NC(=O)NC1CCCCC1)NC1CCCCC1,0,-12,-1,-11,-2,.
SMILES,zVAD death inh,MDM2 E3 inh,TNF necrop inh,Pf gamet viab,Wee1 degr inh,Wee1 stab conf
CCOC(=O)N1CCN(C(=O)c2cc(-c3ccc(OCC)cc3)nc3ccccc23)CC1,-1,-18,-12,.,12*,22*
COc1ccc(NC(=O)CS(=O)CC(=O)NC2CCCc3ccccc32)cc1 (centres undefined),1,-5,0,.,1,.
CN(C)c1ccc(NC(=O)CCn2c(=S)oc3ccccc32)cc1,1,-5,0,3,11*,2
Cc1ccc(S(=O)(=O)C2(C(=O)N(C)C3CCCCC3)CC2)cc1,-1,9,-1,.,-1,.
S=C(NCc1ccco1)Nc1ccc(Br)cc1Cl,0,-24,-3,8,-2,.
Cc1nnc(SCC(=O)Nc2nsc(-c3ccc(C(C)(C)C)cc3)n2)s1,0,-25,-1,.,18*,1
O=C(C1=NN[C@@H]2C(=O)N(c3cccc(C(F)(F)F)c3)C(=O)[C@H]12)c1ccc2ccccc2n1,1,-11,1,0,0,.
COC(=O)c1c(NC(NC(C)=O)C(Cl)(Cl)Cl)sc2c1CCCC2 (centres undefined),2,-15,1,.,14*,4
Cn1c(-c2ccc(N)cc2)nc2ccccc21,0,-4,-7,.,-2,.

# Bioassay records: PubChem BioAssay, several laboratories
